What was measured:
[1] = target: T1, Delta-type opioid receptor (Homo sapiens, UniProt P41143); experiment: Intrinsic agonist activity at human delta opioid receptor expressed in CHO cells by [35S]GTPgammaS binding assay; format: functional, cell-based
[2] = target: T2, Kappa-type opioid receptor (Homo sapiens, UniProt P41145); experiment: Antagonist activity at human kappa opioid receptor expressed in CHO cells by [35S]GTPgammaS binding assay; format: functional, cell-based
Summary of the method: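 Inhibition of [35S]GTPγS binding stimulated by the selective agonist in CHO cells over-expressing the human receptor. Agonists were DPDPE (delta) and U69,593 (kappa). Agonist dose-response curves run with and without a single concentration of test compound. Ke = [L]/(DR−1), where DR is the ratio of agonist EC50 with and without test compound. Mean ± SE of at least three experiments.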

Mu-type opioid receptor [3] = target: T3, Mu-type opioid receptor (Homo sapiens, UniProt P35372); experiment: Agonist activity at human mu opioid receptor expressed in CHO cells by [35S]GTPgammaS binding assay relative to DAMGO; format: functional, cell-based
Summary of the method: (§1)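 Membranes from CHO cells over-expressing the human receptor. Stimulated [35S]GTPγS binding measured with eight concentrations chosen to define both asymptotes of the concentration-response curve. EC50 and Emax calculated. Emax expressed as a percentage of the Emax of the standard agonist on the same plate: DAMGO (mu), DPDPE (delta), U50,488 (kappa). Mean ± SE of at least three experiments.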

Mu-type opioid receptor [4] = target: T3, Mu-type opioid receptor; experiment: Agonist activity at human mu opioid receptor expressed in CHO cells by [35S]GTPgammaS binding assay; format: functional, cell-based; summary of the method: as §1
[5] = target: T2, Kappa-type opioid receptor; experiment: Displacement of [3H]U-69593 from human kappa opioid receptor expressed in CHO cells; format: cell-based
Summary of the method: (§2)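 Competition radioligand binding at the human receptors, run at the Psychoactive Drug Screening Program. Radioligands were [3H]DAMGO (MOR), [3H]DADLE (DOR) and [3H]U69,593 (KOR). Radioligand Kd determined by homologous competition binding with the receptor-specific radioligand. Ki values reported.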

[6] = target: T1, Delta-type opioid receptor; experiment: Displacement of [3H]DADLE from human delta opioid receptor expressed in CHO cells; format: cell-based
Summary of the method: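 Competition radioligand binding at the human receptors, run at the Psychoactive Drug Screening Program. Radioligand Kd determined by homologous competition binding with the receptor-specific radioligand. Ki values reported.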

Mu-type opioid receptor [7] = target: T3, Mu-type opioid receptor; experiment: Displacement of [3H]DAMGO from human mu opioid receptor expressed in CHO cells; format: cell-based; summary of the method: as §2
[8] = target: T2, Kappa-type opioid receptor; experiment: Agonist activity at human kappa opioid receptor expressed in CHO cells by [35S]GTPgammaS binding assay relative to U50,488; format: functional, cell-based; summary of the method: as §1
[9] = target: T2, Kappa-type opioid receptor; experiment: Agonist activity at human kappa opioid receptor expressed in CHO cells by [35S]GTPgammaS binding assay; format: functional, cell-based; summary of the method: as §1
[10] = target: T1, Delta-type opioid receptor; experiment: Agonist activity at human delta opioid receptor expressed in CHO cells by [35S]GTPgammaS binding assay relative to DPDPE; format: functional, cell-based; summary of the method: as §1
[11] = target: T1, Delta-type opioid receptor; experiment: Agonist activity at human delta opioid receptor expressed in CHO cells by [35S]GTPgammaS binding assay; format: functional, cell-based; summary of the method: as §1
[12] = target: T1, Delta-type opioid receptor; experiment: Intrinsic activity at human delta opioid receptor expressed in CHO cells by [35S]GTPgammaS binding assay; format: functional, cell-based

T2 sequence (P41145 whole entry): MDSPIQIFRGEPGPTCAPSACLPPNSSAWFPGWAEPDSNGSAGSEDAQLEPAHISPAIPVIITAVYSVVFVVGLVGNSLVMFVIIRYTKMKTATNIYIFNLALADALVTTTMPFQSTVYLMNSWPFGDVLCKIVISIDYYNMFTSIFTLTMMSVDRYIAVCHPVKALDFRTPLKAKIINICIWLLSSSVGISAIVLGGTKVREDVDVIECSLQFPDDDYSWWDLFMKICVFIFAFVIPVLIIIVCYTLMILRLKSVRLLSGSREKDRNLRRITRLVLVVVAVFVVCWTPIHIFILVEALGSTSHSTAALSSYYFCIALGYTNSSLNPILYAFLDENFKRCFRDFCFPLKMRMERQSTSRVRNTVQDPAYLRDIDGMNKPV
T3 sequence (P35372 whole entry): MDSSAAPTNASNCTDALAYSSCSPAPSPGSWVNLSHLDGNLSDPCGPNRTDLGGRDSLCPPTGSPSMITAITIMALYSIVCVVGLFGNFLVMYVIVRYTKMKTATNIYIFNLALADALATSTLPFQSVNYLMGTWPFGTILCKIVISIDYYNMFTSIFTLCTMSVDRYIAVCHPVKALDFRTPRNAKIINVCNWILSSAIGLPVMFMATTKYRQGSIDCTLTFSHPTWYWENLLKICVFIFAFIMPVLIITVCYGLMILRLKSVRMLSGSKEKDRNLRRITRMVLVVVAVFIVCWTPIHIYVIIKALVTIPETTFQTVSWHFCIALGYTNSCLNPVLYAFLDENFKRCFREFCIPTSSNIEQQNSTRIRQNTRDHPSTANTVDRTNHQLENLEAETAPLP
T1 sequence (P41143 whole entry): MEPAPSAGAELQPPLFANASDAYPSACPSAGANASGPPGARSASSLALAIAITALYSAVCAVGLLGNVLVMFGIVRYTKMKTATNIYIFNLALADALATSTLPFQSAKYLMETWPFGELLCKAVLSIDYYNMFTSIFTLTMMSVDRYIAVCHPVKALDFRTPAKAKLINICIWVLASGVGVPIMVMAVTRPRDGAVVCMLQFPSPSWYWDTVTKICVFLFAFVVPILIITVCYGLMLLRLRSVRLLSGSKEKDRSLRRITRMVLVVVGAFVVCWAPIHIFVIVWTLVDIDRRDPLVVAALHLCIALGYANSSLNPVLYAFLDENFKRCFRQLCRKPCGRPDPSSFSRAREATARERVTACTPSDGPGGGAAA

| Compound | Agonist potency [1] | Ke [2] | Emax (Mu-type opioid receptor [3]) | EC50 (Mu-type opioid receptor [4]) | Ki [5] | Ki [6] | Ki (Mu-type opioid receptor [7]) | Emax [8] | EC50 [9] | Emax [10] | EC50 [11] | Intrinsic activity [12] | EC50 ([11]; cho) | EC50 (Mu-type opioid receptor [4]; cho) |
| --- | --- | --- | --- | --- | --- | --- | --- | --- | --- | --- | --- | --- | --- | --- |
| C[C@H]1CN(CCCc2ccccc2)[C@@H]2C[C@@H](N)C[C@@]1(c1cccc(O)c1)C2 | > 5000 nM | 21.7 nM | 44% | 20.6 nM | – | – | – | – | – | – | – | – | – | – |
| C[C@@H]1CN(CCCc2ccccc2)[C@H]2C[C@H](N(C)CC3CC3)C[C@]1(c1cccc(O)c1)C2 | – | – | 109% | 2.7 nM | 0.92 nM | 9.04 nM | 0.43 nM | 38% | 40 nM | 24% | 10.3 nM | – | – | – |
| C[C@@H]1CN(CCCc2ccccc2)[C@@H]2CCC[C@]1(c1cccc(O)c1)C2 | – | – | – | – | 7.79 nM | 161 nM | 1.61 nM | – | – | – | – | – | – | – |
| CCN(C)[C@H]1C[C@H]2C[C@@](c3cccc(O)c3)(C1)[C@H](C)CN2CCCc1ccccc1 | > 5000 nM | – | 94% | 60 nM | – | – | – | – | – | – | – | > 5 µM | – | – |
| C[C@@H]1CN(CCCc2ccccc2)[C@H]2C[C@H](N)C[C@]1(c1cccc(O)c1)C2 | – | 10.1 nM | 74% | – | – | – | – | – | – | 101% | – | – | 7.5 nM | 19.5 nM |
| CCN[C@H]1C[C@H]2C[C@@](c3cccc(O)c3)(C1)[C@H](C)CN2CCCc1ccccc1 | > 5000 nM | – | 14% | 33 nM | 8.22 nM | 264 nM | 3.35 nM | – | – | – | – | – | – | – |
| CCCN[C@H]1C[C@H]2C[C@@](c3cccc(O)c3)(C1)[C@H](C)CN2CCCc1ccccc1 | > 5000 nM | – | 57% | 18 nM | 1.4 nM | 73.8 nM | 1.66 nM | 20.7% | 293 nM | – | – | – | – | – |
| C[C@@H]1CN(CCCc2ccccc2)[C@H]2C[C@H](N(C)C)C[C@]1(c1cccc(O)c1)C2 | – | – | 104% | 6.5 nM | 9.9 nM | 18.4 nM | 0.28 nM | – | – | 55% | 38 nM | – | – | – |
| C[C@@H]1CN(CCCc2ccccc2)[C@H]2C[C@H](NCC3CC3)C[C@]1(c1cccc(O)c1)C2 | – | – | 52% | 130 nM | 13.7 nM | – | 7.55 nM | – | – | – | – | – | – | – |
| CN[C@H]1C[C@H]2C[C@@](c3cccc(O)c3)(C1)[C@H](C)CN2CCCc1ccccc1 | – | – | 105% | 15 nM | 20.9 nM | 36.2 nM | 0.371 nM | – | – | 101% | 14.8 nM | – | – | – |

Reference: ChEMBL document CHEMBL3085655, “4β-Methyl-5-(3-hydroxyphenyl)morphan opioid agonist and partial agonist derived from a 4β-methyl-5-(3-hydroxyphenyl)morphan pure antagonist” (J Med Chem, 2013)
